Source: ChEMBL document CHEMBL4706516, “Development of dual inhibitors targeting pyruvate dehydrogenase kinases and human lactate dehydrogenase A: High-throughput virtual screening, synthesis and biological validation” (Eur J Med Chem, 2020)
Active and inactive are the calls of the source. The calls are words filed in the database; no cut-off is given here.

How the values were obtained:
[1] = target: T1, L-lactate dehydrogenase A chain (Homo sapiens, UniProt P00338); assay: Inhibition of LDHA (unknown origin) in presence of NADH and sodium pyruvate measured after 10 mins by enzymatic assay
In short: (§1)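 LDHA at 5 nM final in buffer of 150 mM Tris-HCl pH 7.4 with EDTA and 0.01% Tween-20, compounds in 1% DMSO. Reaction started with substrate solution, final NADH 0.06 mM and sodium pyruvate 0.2 mM. After 10 min at room temperature, plates read at 340 nm. Screening done at a single concentration of 10.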

[2] = Inhibition of pig PDK assessed as catalytic activity measured after 30 mins by microplate reader based assay; design: species or system Sus scrofa
In short: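 Pig PDC preincubated 30 min at 37 °C in Mops pH 7.20 buffer with EDTA, KCl, MgCl2, acetyl-CoA, NADH, DTT and NaF. Kinase reaction started by adding ATP-containing buffer with or without compound; ATP-free wells serve as no-PDK controls. Reaction run 3 min at 37 °C, then stopped with ADP and pyruvate. Remaining PDC activity measured at 340 nm in Tris pH 7.8 with TPP, NAD+, pyruvate and CoA. IC50 is the mean of three independent experiments.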

[3] = test system: A549; assay: Anticancer activity against human A549 assessed as cell growth inhibition measured after 72 hrs by MTT assay; assay type: functional, cell-based; conditions: A549, 72 h
In short: (§2)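 A549 cells grown in DMEM with 10% FBS and 1% penicillin/streptomycin, 5% CO2, humidified; exponential-phase cells used. Cells seeded at 2000/well, exposed to compound for 72 h, then MTT added and incubated 4 h before readout. Single-concentration screening at […]; EC50 values calculated from two independent experiments.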

[4] = test system: A549; assay: Metabolic modulatory effect in human A549 cells assessed as decrease in lactate formation measured after 4 hrs by Flex analyzer; assay type: functional, cell-based; conditions: dose 10-40 µM
In short: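 A549 cells, 2 × 10^5 per well, plated overnight, then treated at […] for 4 h at 37 °C. Medium collected and centrifuged 10 min at 10000 rpm to remove debris. Lactate in the medium measured on a Nova Bioprofile Flex analyzer.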

[5] = test system: A549; assay: Metabolic modulatory effect in human A549 cells assessed as increase in oxygen consumption rate at 10 to 40 uM measured after 4 hrs by seahorse XF24 extracellular flux analyzer assay; assay type: functional, cell-based; conditions: dose 10-40 µM
[6] = target: T1, L-lactate dehydrogenase A chain; assay: Inhibition of LDHA (unknown origin) in presence of NADH and sodium pyruvate at 10 uM by enzymatic assay relative to parent compound; in short: as §1
[7] = species: Sus scrofa; assay: Inhibition of pig PDK assessed as catalytic activity at 10 uM by PDC assay
[8] = test system: A549; assay: Antiproliferative activity against human A549 assessed as cell growth inhibition at 20 uM measured after 72 hrs by MTT assay; assay type: functional; in short: as §2

IC50 [1]	IC50 [2]	SMILES	also measured
0.7 µM	1.6 µM	Cc1occc(=O)c1OCCN1CCN(C(=O)c2ccco2)CC1	EC50 [3]: 15.7 µM; Activity [4]: Dose-dependent effect; Activity [5]: Active
4.6 µM	> 10 µM	COc1cccc(N2CCN(C(=O)COc3c(C)occc3=O)CC2)c1	
5.9 µM	9.1 µM	Cc1occc(=O)c1OCC(=O)N1CCN(c2cccc(Cl)c2)CC1	inhibition [7]: 50%; inhibition at 20 µM [8]: 51%; EC50 [3]: 18.5 µM
> 10 µM	3 µM	Cc1occc(=O)c1OCCN1CCN(C(=O)c2ccccc2[N+](=O)[O-])CC1	
7.7 µM	> 10 µM	Cc1cccc(C(=O)N2CCN(CCOc3c(C)occc3=O)CC2)c1	
4.7 µM	5.1 µM	Cc1occc(=O)c1OCCN1CCN(C(=O)c2ccc(C(F)(F)F)cc2)CC1	EC50 [3]: > 20 µM
> 10 µM	1 µM	Cc1occc(=O)c1OCC(=O)N1CCN(c2cccc(F)c2)CC1	
6.9 µM	0.8 µM	Cc1occc(=O)c1OCC(=O)N1CCN(c2ccc([N+](=O)[O-])cc2)CC1	
> 10 µM	> 10 µM	Cc1ccccc1N1CCN(C(=O)COc2c(C)occc2=O)CC1	
> 10 µM	> 10 µM	Cc1occc(=O)c1OCC(=O)N1CCN(c2ccccc2F)CC1	
2.8 µM	> 10 µM	Cc1occc(=O)c1OCCN1CCN(C(=O)c2ccccc2)CC1	
3.7 µM	1.4 µM	Cc1occc(=O)c1OCC(=O)N1CCN(c2ccc(F)cc2)CC1	
> 10 µM	> 10 µM	COc1cccc(C(=O)N2CCN(CCOc3c(C)occc3=O)CC2)c1	
3.4 µM	5.9 µM	Cc1occc(=O)c1OCCN1CCN(C(=O)c2ccccc2F)CC1	EC50 [3]: > 20 µM
2.7 µM	3.9 µM	Cc1occc(=O)c1OCCN1CCN(C(=O)c2ccc(Cl)cc2)CC1	EC50 [3]: > 20 µM
> 10 µM	> 10 µM	Cc1occc(=O)c1OCCN1CCN(C(=O)C(Cl)Cl)CC1	
0.15 µM	0.8 µM	Cc1occc(=O)c1OCCN1CCN(C(=O)c2ccc(F)cc2)CC1	EC50 [3]: 13.2 µM; Activity [4]: Dose-dependent effect; Activity [5]: Active
0.56 µM	> 10 µM	COc1ccc(N2CCN(C(=O)COc3c(C)occc3=O)CC2)cc1	

The next lines start with the molecule.

SMILES	IC50 [1]	IC50 [2]	also measured
CC1(C)Cc2c(C#N)c(N3CCN(C(=O)C(=O)NCCO)CC3)nc(-c3ccccc3)c2CO1			inhibition [6]: Active; inhibition [7]: 50%; inhibition [8]: inactive
Cc1occc(=O)c1OCC(=O)N1CCN(c2ccccc2)CC1	> 10 µM	1.8 µM	
CCOC(=O)C(=O)N1CCN(c2nc(C(C)C)c3c(c2C#N)CCC3)CC1			inhibition [6]: Active; inhibition [7]: 50%; inhibition [8]: inactive
O=C(CN1C(=O)c2ccccc2N2C(=O)c3ccccc3C12)NCCNc1ncccn1 (stereo unspecified)			inhibition [6]: Active; inhibition [7]: 50%; inhibition at 20 µM [8]: 50%
Cc1occc(=O)c1OCC(=O)N1CCN(C(c2ccccc2)c2ccccc2)CC1	7.3 µM	> 10 µM	
CCOC(=O)C(=O)N1CCN(c2nc(C)c3c(c2C#N)CCCC3)CC1			inhibition [6]: Active; inhibition [7]: 50%; inhibition [8]: inactive
Cc1nc(N2CCN(C(=O)C(=O)NCCO)CC2)c(C#N)c2c1CCCC2			inhibition [6]: Active; inhibition [7]: 50%; inhibition [8]: inactive
Cc1occc(=O)c1OCC(=O)N1CCN(c2ncccn2)CC1	> 10 µM	> 10 µM	
CCOC(=O)C(=O)N1CCN(c2nc(-c3ccccc3)c3c(c2C#N)CC(C)(C)OC3)CC1			inhibition [6]: Active; inhibition [7]: 50%; inhibition [8]: inactive
Cc1occc(=O)c1OCC(=O)N1CCN(c2ccccc2[N+](=O)[O-])CC1	> 10 µM	6.3 µM	
COc1cc(OC)cc(N2CCN(C(=O)COc3c(C)occc3=O)CC2)c1	> 10 µM	> 10 µM	
COc1cccc(N2CCN(C(=O)COc3coc(C)cc3=O)CC2)c1			inhibition [6]: Active; inhibition [7]: 50%; inhibition [8]: inactive
Cc1occc(=O)c1OCC(=O)N1CCN(c2ccccn2)CC1	> 10 µM	> 10 µM	
CC(C)c1nc(N2CCN(C(=O)C(=O)NCCO)CC2)c(C#N)c2c1CCC2			inhibition [6]: Active; inhibition [7]: 50%; inhibition [8]: inactive
Cc1cc(C)cc(N2CCN(C(=O)COc3c(C)occc3=O)CC2)c1	> 10 µM	8.1 µM	
